Test results published in ChEMBL document CHEMBL1909519, “L-Proline anchored multicomponent synthesis of novel pyrido[2,3-a]carbazoles; investigation of in vitro antimicrobial, antioxidant, cytotoxicity and structure activity relationship studies” (Eur J Med Chem, 2011).
Values after ≈ are worked out from the molar mass of the structure shown.

Legend:
[1] = system: Aspergillus niger; test: Antifungal activity against Aspergillus niger at 25 ug/ml after 48 hrs by agar disk diffusion assay; type: functional; settings: read-out: DIZ
Summary of the method: (§1)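 Fungal isolates (PSG Hospital, Coimbatore) grown on Sabouraud dextrose agar; agar well diffusion with compounds in DMSO at 0 (control), 25, 50, 75, 100. DMSO negative control, fluconazole ([…]) positive control. Plates held 28 ± 2 °C for 48 h; zone of inhibition diameter recorded in mm.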

[2] = system: SK-OV-3; test: Cytotoxicity against human SKOV3 cells after 48 hrs by SRB assay; type: functional, cell-based; settings: SK-OV-3, 48 h
Summary of the method: (§2)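 Cells in RPMI-1640 with 10% heat-inactivated FBS, 1 mM NaHCO3, 2 mM L-glutamine, 37 °C, 5% CO2; seeded (B16F10 5 × 10⁴ cells/mL, others 1 × 10⁵ cells/mL), 24 h, then compounds in DMSO at 1.56–50 for 48 h, triplicate wells. TCA fixation, SRB staining 30 min, tris extraction, OD 520 nm; IC50 by linear regression, mean ± SD of three independent experiments; cisplatin positive control.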

[3] = system: Aspergillus niger; test: Antifungal activity against Aspergillus niger after 48 hrs by agar disk diffusion assay; type: functional; summary of the method: as §1
[4] = system: Candida albicans; test: Antifungal activity against Candida albicans at 25 ug/ml after 48 hrs by agar disk diffusion assay; type: functional; settings: read-out: DIZ; summary of the method: as §1
[5] = system: Candida albicans; test: Antifungal activity against Candida albicans after 48 hrs by agar disk diffusion assay; type: functional; summary of the method: as §1
[6] = system: HCT-15; test: Cytotoxicity against human HCT15 cells after 48 hrs by SRB assay; type: functional, cell-based; settings: HCT-15, 48 h; summary of the method: as §2
[7] = system: B16-F10; test: Ratio of cisplatin IC50 to compound IC50 for mouse B16F10; type: functional
[8] = system: A549; test: Ratio of cisplatin IC50 to compound IC50 for human A549 cells; type: functional
[9] = organism: Homo sapiens; test: Ratio of cisplatin IC50 to compound IC50 for human SK-MEL-12; type: functional
[10] = system: Escherichia coli; test: Antibacterial activity against Escherichia coli at 25 ug/ml after 24 hrs by agar disk diffusion assay; type: functional; settings: read-out: DIZ
Summary of the method: (§3)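 Gram-negative clinical isolates (PSG Hospital, Coimbatore) tested by agar well diffusion on nutrient agar. Compounds dissolved in DMSO at 0 (control), 25, 50, 75, 100; DMSO was the negative control and ciprofloxacin ([…]) the positive control. Incubation 37 ± 2 °C for 24 h, then inhibition zone diameter measured in mm.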

[11] = system: Staphylococcus aureus; test: Antibacterial activity against Staphylococcus aureus after 24 hrs by agar disk diffusion assay; type: functional
Summary of the method: (§4)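 Agar well diffusion on nutrient agar against Gram-positive clinical isolates (PSG Hospital, Coimbatore). Compounds in DMSO tested at 0 (control), 25, 50, 75, 100; DMSO as solvent and negative control; ciprofloxacin ([…]) as positive control. Plates incubated 37 ± 2 °C, 24 h; zone of inhibition diameter read in mm.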

[12] = system: A549; test: Cytotoxicity against human A549 cells after 48 hrs by SRB assay; type: functional, cell-based; settings: A549, 48 h; summary of the method: as §2
[13] = system: Staphylococcus aureus; test: Antibacterial activity against Staphylococcus aureus at 25 ug/ml after 24 hrs by agar disk diffusion assay; type: functional; settings: read-out: DIZ; summary of the method: as §4
[14] = system: Klebsiella pneumoniae; test: Antibacterial activity against Klebsiella pneumoniae at 25 ug/ml after 24 hrs by agar disk diffusion assay; type: functional; settings: read-out: DIZ; summary of the method: as §3
[15] = system: HCT-15; test: Ratio of cisplatin IC50 to compound IC50 for human HCT15 cells; type: functional
[16] = system: B16-F10; test: Cytotoxicity against mouse B16F10 cells after 48 hrs by SRB assay; type: functional, cell-based; settings: B16-F10, 48 h; summary of the method: as §2
[17] = system: Enterococcus faecalis; test: Antibacterial activity against Enterococcus faecalis after 24 hrs by agar disk diffusion assay; type: functional; summary of the method: as §4
[18] = system: Radical scavenging activity; test: Antioxidant activity assessed as DPPH radical scavenging activity after 30 mins by micro plate reader; type: functional
Summary of the method: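 DPPH assay: various compound concentrations brought to volume with ethanol, mixed with 0.1 mM ethanolic DPPH alongside vitamin C standard; shaken 30 min at 24 °C, absorbance read at 517 nm; concentration giving 50% decrease determined.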

[19] = system: Enterococcus faecalis; test: Antibacterial activity against Enterococcus faecalis at 25 ug/ml after 24 hrs by agar disk diffusion assay; type: functional; settings: read-out: DIZ; summary of the method: as §4
[20] = system: Klebsiella pneumoniae; test: Antibacterial activity against Klebsiella pneumoniae after 24 hrs by agar disk diffusion assay; type: functional; summary of the method: as §3
[21] = Cytotoxicity against human SK-MEL-12 cells after 48 hrs by SRB assay; type: functional, cell-based; summary of the method: as §2
[22] = system: Escherichia coli; test: Antibacterial activity against Escherichia coli after 24 hrs by agar disk diffusion assay; type: functional; summary of the method: as §3
[23] = system: Enterococcus faecalis; test: Antibacterial activity against Enterococcus faecalis at 50 ug/ml after 24 hrs by agar disk diffusion assay; type: functional; settings: read-out: DIZ; summary of the method: as §4
[24] = system: Staphylococcus aureus; test: Antibacterial activity against Staphylococcus aureus at 50 ug/ml after 24 hrs by agar disk diffusion assay; type: functional; settings: read-out: DIZ; summary of the method: as §4
[25] = system: Aspergillus niger; test: Antifungal activity against Aspergillus niger at 50 ug/ml after 48 hrs by agar disk diffusion assay; type: functional; settings: read-out: DIZ; summary of the method: as §1
[26] = system: Klebsiella pneumoniae; test: Antibacterial activity against Klebsiella pneumoniae at 50 ug/ml after 24 hrs by agar disk diffusion assay; type: functional; settings: read-out: DIZ; summary of the method: as §3
[27] = system: Candida albicans; test: Antifungal activity against Candida albicans at 50 ug/ml after 48 hrs by agar disk diffusion assay; type: functional; settings: read-out: DIZ; summary of the method: as §1
[28] = system: Escherichia coli; test: Antibacterial activity against Escherichia coli at 50 ug/ml after 24 hrs by agar disk diffusion assay; type: functional; settings: read-out: DIZ; summary of the method: as §3
[29] = Cytotoxicity against human SK-MEL-12 cells up to 50 ug/ml after 48 hrs by SRB assay; type: functional, cell-based; summary of the method: as §2
[30] = system: B16-F10; test: Cytotoxicity against mouse B16F10 cells up to 50 ug/ml after 48 hrs by SRB assay; type: functional, cell-based; summary of the method: as §2
[31] = system: SK-OV-3; test: Cytotoxicity against human SKOV3 cells up to 50 ug/ml after 48 hrs by SRB assay; type: functional, cell-based; summary of the method: as §2
[32] = system: A549; test: Cytotoxicity against human A549 cells up to 50 ug/ml after 48 hrs by SRB assay; type: functional, cell-based; summary of the method: as §2
[33] = system: HCT-15; test: Cytotoxicity against human HCT15 cells up to 50 ug/ml after 48 hrs by SRB assay; type: functional, cell-based; summary of the method: as §2

Row | MIC [3] | MIC [5] | MIC [11] | MIC [17] | IC50 [18] | MIC [20] | MIC [22] | Structure (SMILES) | IC50 [2] | IC50 [6] | IC50 [12] | IC50 [16] | IC50 [21] | zone of inhibition at 50 µg/mL [23] | zone of inhibition at 50 µg/mL [24] | zone of inhibition at 50 µg/mL [25] | zone of inhibition at 50 µg/mL [26] | zone of inhibition at 50 µg/mL [27] | zone of inhibition at 50 µg/mL [28] | other results
1 | 75 µg/mL (≈ 210 µM) | 75 µg/mL (≈ 210 µM) | 25 µg/mL (≈ 70.1 µM) | 25 µg/mL (≈ 70.1 µM) | 227.37 µg/mL (≈ 638 µM) | 25 µg/mL (≈ 70.1 µM) | 25 µg/mL (≈ 70.1 µM) | Cc1ccc2[nH]c3c(c2c1)CCc1c-3nc(N)c(C#N)c1-c1cccs1 | 10 µg/mL (≈ 28.1 µM) | 3.45 µg/mL (≈ 9.68 µM) | 4.04 µg/mL (≈ 11.3 µM) | 2.85 µg/mL (≈ 8 µM) | 4.61 µg/mL (≈ 12.9 µM) | – | – | – | – | – | – | zone of inhibition at 25 µg/mL [1]: 15 mm; zone of inhibition at 25 µg/mL [4]: 17 mm; Ratio IC50 [7]: 1.94; Ratio IC50 [8]: 1.39; Ratio IC50 [9]: 2.25; zone of inhibition at 25 µg/mL [10]: 27 mm; zone of inhibition at 25 µg/mL [13]: 26 mm; zone of inhibition at 25 µg/mL [14]: 28 mm; Ratio IC50 [15]: 2.31; zone of inhibition at 25 µg/mL [19]: 29 mm
2 | > 100 µg/mL | > 100 µg/mL | 50 µg/mL (≈ 142 µM) | 50 µg/mL (≈ 142 µM) | 511.24 µg/mL (≈ 1450 µM) | 50 µg/mL (≈ 142 µM) | 50 µg/mL (≈ 142 µM) | Cc1ccc2[nH]c3c(c2c1)CCc1c-3nc(N)c(C#N)c1-c1cccnc1 | 10.6 µg/mL (≈ 30.1 µM) | 47.6 µg/mL (≈ 136 µM) | 16.1 µg/mL (≈ 45.9 µM) | 13.7 µg/mL (≈ 39 µM) | 16.6 µg/mL (≈ 47.3 µM) | 20 mm | 20 mm | 3 mm | 18 mm | 5 mm | 19 mm | –
3 | > 100 µg/mL | > 100 µg/mL | 50 µg/mL (≈ 113 µM) | 50 µg/mL (≈ 113 µM) | – | 50 µg/mL (≈ 113 µM) | 50 µg/mL (≈ 113 µM) | CCOC(=O)c1c(N)nc2c(c1-c1ccc(N(C)C)cc1)CCc1c-2[nH]c2ccc(C)cc12 | – | – | – | – | – | 18 mm | 21 mm | 7 mm | 22 mm | 5 mm | 19 mm | IC50 [29]: Not Active; IC50 [30]: Not Active; IC50 [31]: Not Active; IC50 [32]: Not Active; IC50 [33]: Not Active
